pIC50: −log10 of the molar value. ≈ marks a conversion by molar mass, not a printed value.

Broadly, the solubility is how much of the substance goes into solution per volume. A high value points to much dissolved substance. In general, pIC50 refers to −log10 of the IC50, conventionally taken in molar units.

Data set [1] in a line: Solubility of the compound in distilled water. In kind it is physicochemical. The method in brief: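 Solubility measured in distilled water, with filtrate concentration quantified by HPLC.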
Data set [2] addresses T1, Sodium/glucose cotransporter 2 (Homo sapiens, UniProt P31639).
T1 sequence (P31639 whole entry): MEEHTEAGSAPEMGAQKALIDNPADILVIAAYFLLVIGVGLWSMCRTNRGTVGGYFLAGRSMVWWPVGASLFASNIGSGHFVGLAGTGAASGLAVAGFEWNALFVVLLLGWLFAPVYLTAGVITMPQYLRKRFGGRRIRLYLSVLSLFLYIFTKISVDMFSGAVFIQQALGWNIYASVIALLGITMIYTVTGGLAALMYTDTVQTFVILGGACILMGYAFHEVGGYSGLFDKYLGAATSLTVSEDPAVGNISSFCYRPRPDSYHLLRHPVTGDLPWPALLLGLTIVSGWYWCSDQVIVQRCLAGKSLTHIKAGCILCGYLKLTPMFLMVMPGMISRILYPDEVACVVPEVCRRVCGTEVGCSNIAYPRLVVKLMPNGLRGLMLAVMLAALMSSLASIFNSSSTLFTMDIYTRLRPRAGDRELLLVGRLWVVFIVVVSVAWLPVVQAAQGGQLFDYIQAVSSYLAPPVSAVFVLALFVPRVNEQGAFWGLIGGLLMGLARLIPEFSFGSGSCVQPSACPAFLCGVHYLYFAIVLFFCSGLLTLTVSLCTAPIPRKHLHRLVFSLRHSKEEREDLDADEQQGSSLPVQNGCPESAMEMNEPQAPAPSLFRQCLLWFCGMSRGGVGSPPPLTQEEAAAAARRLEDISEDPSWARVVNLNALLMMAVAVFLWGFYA
Nature of the data set: Inhibition of human SGLT2 expressed in COS7 cells assessed as reduction of [14C]-AMG uptake. In kind it is cell-based, COS-7.

The target in data set [3] is T2, Sodium/glucose cotransporter 2 (Rattus norvegicus, UniProt P53792).
T2 sequence (P53792 whole entry): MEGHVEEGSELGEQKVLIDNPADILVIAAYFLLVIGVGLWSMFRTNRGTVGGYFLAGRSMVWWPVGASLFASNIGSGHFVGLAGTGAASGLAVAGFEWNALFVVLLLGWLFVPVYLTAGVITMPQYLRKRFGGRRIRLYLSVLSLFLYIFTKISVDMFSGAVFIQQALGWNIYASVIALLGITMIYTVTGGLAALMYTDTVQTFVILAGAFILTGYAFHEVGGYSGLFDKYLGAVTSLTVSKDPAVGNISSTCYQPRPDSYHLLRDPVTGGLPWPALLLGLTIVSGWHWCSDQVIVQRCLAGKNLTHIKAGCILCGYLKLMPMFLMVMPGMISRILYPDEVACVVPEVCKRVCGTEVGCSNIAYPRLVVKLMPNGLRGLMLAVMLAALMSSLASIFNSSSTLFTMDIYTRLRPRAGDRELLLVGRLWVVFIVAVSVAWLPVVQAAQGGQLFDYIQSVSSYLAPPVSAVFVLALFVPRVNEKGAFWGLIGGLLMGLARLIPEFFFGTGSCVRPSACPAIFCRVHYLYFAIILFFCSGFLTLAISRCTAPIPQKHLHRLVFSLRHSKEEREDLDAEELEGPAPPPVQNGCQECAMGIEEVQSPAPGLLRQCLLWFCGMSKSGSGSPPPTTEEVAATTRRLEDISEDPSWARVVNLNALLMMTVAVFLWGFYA
Kind of data set: Inhibition of rat SGLT2 expressed in COS7 cells assessed as reduction of [14C]-AMG uptake. Type of data set: cell-based, COS-7.

Data set [4] deals with T3, Sodium/glucose cotransporter 1 (Rattus norvegicus, UniProt P53790).
T3 sequence (P53790 whole entry): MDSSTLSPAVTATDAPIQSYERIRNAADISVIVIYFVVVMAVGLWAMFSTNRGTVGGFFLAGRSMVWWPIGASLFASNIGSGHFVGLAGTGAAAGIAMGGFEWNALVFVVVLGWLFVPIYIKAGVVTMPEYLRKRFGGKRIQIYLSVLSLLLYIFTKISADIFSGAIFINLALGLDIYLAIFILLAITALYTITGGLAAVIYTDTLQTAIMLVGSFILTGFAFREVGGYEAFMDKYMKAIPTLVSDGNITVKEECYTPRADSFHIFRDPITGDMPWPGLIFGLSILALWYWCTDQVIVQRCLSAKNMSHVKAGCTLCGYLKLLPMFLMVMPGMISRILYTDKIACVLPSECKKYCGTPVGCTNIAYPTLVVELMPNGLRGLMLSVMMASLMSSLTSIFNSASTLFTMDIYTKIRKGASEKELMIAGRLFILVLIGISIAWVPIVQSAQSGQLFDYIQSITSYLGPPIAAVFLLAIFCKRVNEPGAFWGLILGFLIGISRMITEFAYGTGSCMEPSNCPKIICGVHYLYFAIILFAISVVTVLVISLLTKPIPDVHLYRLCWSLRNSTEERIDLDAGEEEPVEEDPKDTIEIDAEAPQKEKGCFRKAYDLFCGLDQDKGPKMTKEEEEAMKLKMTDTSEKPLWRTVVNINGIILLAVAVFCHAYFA
Kind of data set: Inhibition of rat SGLT1 expressed in COS7 cells assessed as reduction of [14C]-AMG uptake. In kind it is cell-based, COS-7.

Data set [5] relates to Rattus norvegicus. Nature of the data set: Toxicity in Wistar rat streptozotocin-nicotinamide-induced diabetic model assessed as soft feces at 1 to 10 mg/kg, po. Type of data set: organism-based. Details: dose 1-10 mg/kg, route oral. The following applies: in vivo.
Data set [6] has as its system Rattus norvegicus. Kind of data set: Toxicity in Wistar rat assessed as overnight urinary glucose excretion at 10 mg/kg, po. In kind it is organism-based, Urine. As to conditions: in vivo. Also noted: dose 10 mg/kg, route oral. The method in brief:
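Male Wistar rats (8 weeks) in metabolic cages, fasted 08:00 to next morning. At 16:00 they received 10 mg/kg orally in 0.5% CMC or vehicle, and urine was collected until 08:00. Urine glucose by glucose oxidase; n = 5; F-test then Student's t or Welch's test versus vehicle.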

For data set [7], the system named is Rattus norvegicus. Nature of the data set: Toxicity in Wistar rat streptozotocin-nicotinamide-induced diabetic model assessed as diarrhea at 1 to 10 mg/kg, po. Type of data set: organism-based. Also noted: dose 1-10 mg/kg, route oral. As to conditions: in vivo.
A short description of data set [8]: Metabolic stability of the compound in rat intestinal microsomes assessed as compound remaining at 50 uM after 30 mins. In kind it is ADME, Intestine. The following applies: intestinal microsomes, read-out: Stability. The method in brief: (§1)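 50 µM final compound incubated at 37 °C with 0.8 mg/mL rat intestinal microsomes, 1 mg/mL NADPH, 50 mM ammonium acetate (pH 5.0) and 10 mM MgCl2. Levels measured by LC–MS at 0, 30 and 60 min; reported as % remaining relative to 0 min.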

In data set [9] the test system is Rattus norvegicus. Nature of the data set: Antihyperglycemic activity in po dosed Wistar rat streptozotocin-nicotinamide-induced diabetic model assessed as reduction of plasma glucose level after 1 hr by oral mixed carbohydrate tolerance test. Type of data set: functional, organism-based. Put shortly: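 Male Wistar rats (8 weeks) given nicotinamide 230 mg/kg i.p., then streptozotocin 85 mg/kg i.v. 15 min later; after 1 week, rats above 250 mg/dL plasma glucose at 1 h in a 2 g/kg glucose tolerance test were used. Overnight-fasted rats were dosed orally in 0.5% CMC, then immediately loaded with 2 g/kg starch/sucrose/lactose (6:3:1). Plasma glucose by glucose oxidase; n = 7; Dunnett's test versus vehicle.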

A short description of data set [10]: Metabolic stability of the compound in rat intestinal microsomes assessed as compound remaining at 50 uM after 60 mins. In kind it is ADME, Intestine. The following applies: intestinal microsomes, read-out: Stability. The method in brief:
as §1

In data set [1], `Cc1ccc(Cc2c(O[C@@H]3O[C@H](CO)[C@@H](O)[C@H](O)[C@H]3O)n[nH]c2C(C)C)c(C)c1` had a solubility of 3700 µg/mL (≈ 9.1 mM). Also, the pIC50 is 5.22 in data set [2], 5.33 in [3] and 7.17 in data set [4]. Moreover, the Activity result in [5] is “Non-toxic”; in data set [6], 0.8 mg; in [7], “Non-toxic”; in data set [9] it was “Dose-dependent effect”. In addition, the remaining at 0.5 h, 50 µM in data set [8] came to 91%. Further, the remaining at 1 h, 50 µM in data set [10] came out at 67%.

(Values after ChEMBL document CHEMBL2157910, “Structure-activity relationship studies of 4-benzyl-1H-pyrazol-3-yl β-d-glucopyranoside derivatives as potent and selective sodium glucose co-transporter 1 (SGLT1) inhibitors with therapeutic activity on postprandial hyperglycemia” (Bioorg Med Chem, 2012).)
